Screening data from PubChem BioAssay.
Sampled rows, rich in hits. Any-hit rate of the full collection: about 2%.
DNMT1 block – blocks human DNA methyltransferase DNMT1 | P26358 | DNMT1 molecular beacon, Hinp1I cleavage, fluorescence | inhibition (reported as % activation of signal), % at 10 µM | actives 0.83% (n = 360,000); in the data active = inhibition above about 50%
STEP inh – inhibitors of human striatal-enriched phosphatase STEP | inhibition, % at 20 µM | recombinant STEP, OMFP fluorogenic substrate, fluorescence | actives 0.25% (n = 360,000);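 active = inhibition at 20 µM, scaled per plate between control wells, above about 37%, limit read from the data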;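 also: 0% = DMSO with enzyme and substrate and 100% = substrate only without enzyme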
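Assay system: isolated STEP enzyme / Timing: 20 min at room temperature, dark / Doses: 20 µM, 1% DMSO / Technique: fluorescence intensity, excitation 480 nm, emission 540 nm / Reagent: fluorogenic phosphatase substrate OMFP at 25 µM final / Measure: percent inhibition scaled to no-enzyme and uninhibited-enzyme controls, plate-pattern corrected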
CSN deneddyl inh – CSN deneddylation inhibition; Purified CSN, SCF-Nedd8-OG deneddylation, fluorescence polarization; inhibition, % at 12.5 µM; actives 0.38% (n = 360,000); AID 651999;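 active = pattern-corrected inhibition above about 35%, with an unprinted fluorescence ratio check between 0.5 and 1.5, limit read from the data, passing the limit was not always enough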;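 also: 0% = enzyme with substrate and 100% = substrate without enzyme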
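Test system: Human Csn5 produced in HEK293T cells | Compound: 12.5 µM single point | Times: 90 min, room temperature | Signal: Fluorescence polarization readout | Read-out basis: % inhibition of substrate cleavage by Csn5 | Controls: no-enzyme wells high, enzyme-with-substrate wells low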
LMPTP inh – blocks human LMPTP phosphatase; recombinant LMPTP-A, OMFP fluorogenic substrate, fluorescence intensity; inhibition, % at 20 µM; P24666; actives 0.22% (n = 360,000); AID 651560;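 active = compounds that cut the enzyme signal by at least half of the control window in the single-dose screen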;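 also: plate controls were DMSO wells with enzyme plus substrate for no effect and substrate without enzyme for full effect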
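Test system: LMPTP-A phosphatase enzyme. Amount: LMPTP-A at 0.625 nM final in the reaction. Reagent: OMFP substrate, 400 µM final. Times: 50 min at room temperature. Signal: endpoint fluorescence intensity from OMFP dephosphorylation. Read-out basis: % inhibition. Benchmarks: no-enzyme and uninhibited controls.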
SUMO1-SIM PPI – SUMO1-SIM interaction modulation; P63165; SUMO1 binding to a labelled peptide, TR-FRET, 1 h; inhibition, % at 20 µM; actives 0.33% (n = 360,000); AID 602429; in the data active = inhibition above about 37%
Scp1 inh – blocks human Scp-1 phosphatase activity | Q9GZU7 | Recombinant Scp1, phosphopeptide, malachite green phosphate absorbance | inhibition, % at 20 µM | actives 0.88% (n = 340,000) | AID 493091;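 active = inhibition above about 50% at 20 µM, limit read from the data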;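 also: plate controls were DMSO wells with enzyme for no effect and wells lacking enzyme for full effect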
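assay system = SCP-1 phosphatase catalytic domain, residues 76-261 | buffer or medium = 50 mM Tris acetate pH 5.5, 0.005% Tween-20, 10 mM MgCl2 | incubation = enzyme reaction 45 min at room temperature, colour 5 min, stabilisation 30 min | signal = Phosphate-binding colour reagent, absorbance read at 630 nm | measure = % inhibition at 20 µM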
Scp1 confirm – confirmation of human Scp-1 phosphatase inhibitors; actives 61% (n = 2,500); shares compounds with Scp1 inh; recombinant SCP-1 catalytic domain, phosphate release, malachite green absorbance; inhibition, % at 20 µM;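 also: plate controls were DMSO with enzyme for no effect and buffer wells lacking enzyme for full effect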
Scp-1 MG ctr – interferes with malachite green readout, flagging false Scp-1 hits; shares compounds with Scp1 inh; Colorimetric interference counterscreen, malachite green absorbance 630 nm; apparent inhibition (interference), % at 20 µM; 2,500 tested, under 10 active;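 also: compounds added after enzyme reaction finished so only phosphate colour detection is probed; plate controls were DMSO wells with completed Scp-1 reaction for no effect and substrate wells lacking enzyme for full effect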
Scp-1 Tm shift – Scp-1 (human) binding by thermal shift; actives 25% (n = 1,500); shares compounds with Scp1 inh; Recombinant SCP1, Sypro Orange thermal shift Tm; thermal shift relative to vanadate control, % at 40 µM; AID 540329;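 active = substances whose mean melting-temperature shift, as a percentage of the reference inhibitor's shift, reaches about 5.3%, limit read from the data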;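 also: 0% = Tm of DMSO wells and 100% = Tm with sodium orthovanadate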
DNMT1 inh conf – DNMT1 inhibition confirmation, single concentration; DNMT1 molecular beacon HinP1I cleavage, fluorescence; inhibition, % at 10 µM; actives 8% (n = 2,300); AID 602385; shares compounds with DNMT1 block;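 active = average inhibition of at least 30% in the single-concentration confirmation test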
Beacon interf – counter-screen for DNMT1 inhibitors: spectral interference; shares compounds with DNMT1 block; actives 1% (n = 2,300); AID 602387; DNMT1 molecular beacon spectral interference counterscreen, fluorescence 485/520; activation (fluorescence interference), % at 10 µM;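 active = activation of at least 30% at 10 µM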;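 also: DNMT1 catalytic domain with a HinP1I cleavage step and a FAM/dabcyl DNA beacon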
STEP inh conf – STEP (human) phosphatase inhibition, single concentration confirmation | AID 623866 | recombinant STEP, OMFP fluorogenic substrate, fluorescence | inhibition, % at 20 µM | shares compounds with STEP inh | actives 32% (n = 520); call rule not given here;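 also: 0% = enzyme with substrate plus DMSO and 100% = substrate without enzyme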
* marks the source's active call; other numbers are inactive results; / = not tested or not shown.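 The calls were made as follows, unless noted: active = inhibition of at least 30% at 20 µM; inactive = the rest.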

SMILES | DNMT1 block | STEP inh | CSN deneddyl inh | LMPTP inh | SUMO1-SIM PPI | Scp1 inh | Scp1 confirm | Scp-1 MG ctr | Scp-1 Tm shift | STEP inh conf | others
N#Cc1ccccc1NC(=O)C1CC(=O)N(c2ccc3c4c(cccc24)CC3)C1 (stereo not drawn) | 2 | -2 | 3 | 0 | -7 | -7 | / | / | / | /
O=C(CCS(=O)(=O)c1ccc(Br)cc1)NCc1ccc(F)cc1 | 51* | 40* | 8 | 2 | 33 | 81* | 41* | -11 | -13 | 25 | DNMT1 inh conf=0;Beacon interf=3
O=C(N/N=C/c1ccc(Cl)cc1)c1ccc2c(c1)OCO2 | 9 | 93* | 25 | 39 | 15 | 103* | 91* | -4 | -26 | 18
ON=Cc1cccn1-c1ccccc1 | -1 | -2 | -3 | 0 | -6 | -4 | / | / | / | /
O=C(N/N=C\c1ccc(OC(=O)c2cccs2)cc1)c1ccc(Cl)cc1 | 43 | 94* | 29 | 94* | 6 | 96* | 81* | -12 | -24 | 6
O=C(O)CSc1nnc(-c2cccc(S(=O)(=O)N3CCOCC3)c2)n1-c1cccc(Cl)c1 | 0 | 3 | 3 | 5 | -4 | 6 | / | / | / | /
Brc1ccccc1-c1csnn1 | 3 | -3 | -6 | 0 | 2 | -4 | / | / | / | /
O=C(Nc1cc([N+](=O)[O-])ccc1O)c1cccc(C(=O)Nc2cc([N+](=O)[O-])ccc2O)c1 | -3 | 99* | 7 | 97* | 56* | 98* | 96* | -3 | 16* | 59*
COc1cc(/C=N/NC(=O)CCC(=O)NCc2ccccc2)cc(OC)c1OC | 8 | -6 | -4 | -1 | 4 | -11 | / | / | / | /
CN(C)c1cc(-c2ccc(Cl)c(Cl)c2)oc(=O)c1Cl | 62* | 96* | 8 | 60* | 26 | 107* | 81* | -18 | 3 | 13 | DNMT1 inh conf=0;Beacon interf=-2
C=CCNC(=O)c1ccc(Cn2c(=S)[nH]c3cc4c(cc3c2=O)OCO4)cc1 | 1 | 47* | 56* | 49 | 17 | 86* | 58* | -18 | -22 | 6
O=C(N/N=C/c1ccc(OC(=O)c2ccc3c(c2)OCO3)cc1)c1cncc(Br)c1 | 117* | 99* | 5 | 86* | -3 | 94* | 86* | -13 | -26 | 11 | DNMT1 inh conf=4;Beacon interf=-9
O=S(=O)(c1ccccc1)c1nnn2c1nc(NC1CCN(Cc3ccccc3)CC1)c1cc(Cl)ccc12 | -1 | 12 | 0 | 27 | -13 | 6 | / | / | / | /
O=C(c1ccc2c(=O)n(Cc3ccccc3Cl)c(=S)[nH]c2c1)N1CCOCC1 | -2 | -2 | 1 | 2 | -2 | -8 | / | / | / | /
O=C(N/N=C/c1ccc(Cl)c([N+](=O)[O-])c1)c1ccc2c(c1)OCCO2 | 80* | 94* | 27 | 89* | 80* | 105* | 78* | -14 | -12 | 46* | DNMT1 inh conf=9;Beacon interf=-2
CCn1c(SCC(=O)Nc2nncs2)nnc1-c1ccco1 | 7 | -2 | 3 | 0 | 8 | -3 | / | / | / | /
COc1cccc(CN2CCN(Cc3cccn3-c3cccnc3)CC2CCO)c1 (stereo not drawn) | 2 | 1 | -1 | -1 | 0 | 1 | / | / | / | /
COc1cc(/C=C2\SC(=S)N(C(C(=O)O)c3ccccc3)C2=O)cc(OC)c1OC (stereo not drawn) | 5 | -2 | 3 | 3 | -14 | -2 | / | / | / | /
O=C1c2cccc3cccc(c23)C(=O)N1c1ccc2ncccc2c1 | 4 | 100* | 30 | 37 | -27 | 101* | 74* | -19 | 2 | 9
CCN(CC)c1ccc(S(=O)(=O)N2CCOCC2)cc1NC(=O)CNCc1ccccc1 | -1 | 1 | 3 | 0 | -4 | 9 | / | / | / | /
Cc1c(C(=O)N2CCN(c3ccccc3)CC2)sc2nc3n(c(=O)c12)CCC3 | 0 | 0 | 2 | -1 | 1 | -5 | / | / | / | /
Cc1nn(C)c(C(=O)NN)c1Cl | -1 | 3 | -12 | 0 | 3 | -6 | / | / | / | /
O=C(N/N=C/c1ccc(F)cc1)c1cc(-c2ccc3c(c2)OCO3)n[nH]1 | 14 | 42* | 5 | 27 | 21 | 56* | 35* | -21 | -22 | 36*
CCCCN(C(=O)C1CC(=O)N(Cc2ccc(C)cc2)C1)c1c(N)n(CC(C)C)c(=O)[nH]c1=O (stereo not drawn) | 0 | -2 | -1 | -1 | -1 | -7 | -11 | -6 | / | /
O=C(O)c1ccc(/C=N/NC(=O)c2cc3c(ccc4ccccc43)o2)cc1 | 0 | 98* | 11 | 67* | 15 | 79* | 71* | -9 | 1 | 7
c1ccc(C(c2ccccc2)c2noc(CN3CCC(c4ccncc4)CC3)n2)cc1 | -6 | -6 | 3 | -1 | -3 | 5 | / | / | / | /
CCCN(CC1CC1)C(=S)Nc1ccc(C(C)=O)cc1 | -1 | -1 | -4 | 0 | 2 | -7 | / | / | / | /
O=C(N/N=C/c1cccc([N+](=O)[O-])c1)c1cc2c(ccc3ccccc32)o1 | 44 | 99* | 15 | 64* | 5 | 99* | 68* | -12 | -11 | 32
